# Bioassay records from PubChem.
# Yeast life ext: compounds extending yeast replicative lifespan, primary screen, S. cerevisiae, OD615; S. cerevisiae growth with nicotinamide; deaD strain in restrictive glucose medium; inhibition of the nicotinamide effect, % at 10 µM; actives 0.68% (n = 130,000); AID 775, 2007;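 active means inhibition above a set limit, placed 3 SD over the median of all compounds, cut at about 26% in these data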;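 further: 0% = nicotinamide-treated wells and 100% = cells grown without nicotinamide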
#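 Assay system: DeaD-strain S. cerevisiae. Medium: CSMM-D glucose medium, restrictive. Reagent: nicotinamide, 1.5 mM, co-present with compound. Compound: 10 µM single point, 0.25% DMSO. Schedule: culture preincubation 4 h, compound exposure 48 h, both 30 °C. Detection: absorbance at 615 nm.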
# Measles CPE: compounds protecting cells from measles virus cytopathic effect, primary screen, measles RdRp inhibitor project, single point, MLSMR library, absorbance; Measles virus-infected cells, CPE protection; protection (pct of control), % at 4 µM; actives 1.5% (n = 140,000); AID 841, 2007; in the data active means protection mostly above about 24%, no sharp cut-off; inactive means mostly below about 26%
# WT yeast gro inh: growth inhibition of WT strain, primary screen, mitochondrial fusion inhibitor project, WT and mutant strains, chemical genetic | mitochondrial fusion phenotypic screen | inhibition, % at 10 µM | actives 2.1% (n = 190,000); in the data active means inhibition above about 58%; tested in S. cerevisiae
# BB579 growth dn: growth inhibitors of yeast BB579 in restrictive medium, primary screen, yeast lifespan-shortening project, S. cerevisiae; OD615, 48 h; inhibition, % at 10 µM; actives 0.51% (n = 140,000); AID 804, 2007;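 active means inhibition above a set limit, 3 SD over the mean compound inhibition, cut at about 44% in these data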
#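 Material: Saccharomyces cerevisiae DeaD strain BB579, replicative lifespan model yeast; buffer or medium: CSMM-D restrictive synthetic medium containing dextrose (glucose); compound: 10 µM single dose, DMSO 0.25%; timing: 48 h compound exposure at 30 °C after 4 h preincubation; signal: turbidity as optical density at 615 nm; benchmarks: positive control amphotericin B 10 µg/mL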
# RAM inhibit: inhibitors of the yeast RAM network, primary screen, dse1pr::URA3 reporter, 5-FOA selection. S. cerevisiae dse1pr::URA3 reporter, 5-FOA growth OD615, 2 d; analog-sensitive cbk1-as2 kinase mutant strain. actives 1.8% (n = 190,000). inhibition, % at 50 µM;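 active means inhibition above a set limit, 3 SD over mean compound inhibition, cut at about 8.4% in these data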;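 further: 0% = DMSO-only wells with no growth and 100% = 10 µM 1-NA-PP1 full growth; inhibition rescues growth on 5-FOA so higher OD means more RAM inhibition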
# DAT uptake mod: changed hDAT dopamine uptake under cocaine IC80, either direction, primary screen, cocaine antagonist project, cell-based, LLC-PK1 hDAT, [14C]-dopamine uptake, MLSMR. AID 449768, 2010. B-score at 10 µM. Sodium-dependent dopamine transporter (Homo sapiens), Q01959. actives 1.3% (n = 110,000). LLC-PK1 hDAT cells, [14C]-dopamine uptake with cocaine IC80; actives deviate in either direction;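 active means Z score or B-score, a plate-position-corrected score, falls beyond the plate's 99.7% confidence bounds, in either direction; inactive means both scores lie inside the 99.7% bounds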;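 further: scored against the spread of the other compound wells on the same plate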
# Target sequence (Q01959 whole entry, looked up): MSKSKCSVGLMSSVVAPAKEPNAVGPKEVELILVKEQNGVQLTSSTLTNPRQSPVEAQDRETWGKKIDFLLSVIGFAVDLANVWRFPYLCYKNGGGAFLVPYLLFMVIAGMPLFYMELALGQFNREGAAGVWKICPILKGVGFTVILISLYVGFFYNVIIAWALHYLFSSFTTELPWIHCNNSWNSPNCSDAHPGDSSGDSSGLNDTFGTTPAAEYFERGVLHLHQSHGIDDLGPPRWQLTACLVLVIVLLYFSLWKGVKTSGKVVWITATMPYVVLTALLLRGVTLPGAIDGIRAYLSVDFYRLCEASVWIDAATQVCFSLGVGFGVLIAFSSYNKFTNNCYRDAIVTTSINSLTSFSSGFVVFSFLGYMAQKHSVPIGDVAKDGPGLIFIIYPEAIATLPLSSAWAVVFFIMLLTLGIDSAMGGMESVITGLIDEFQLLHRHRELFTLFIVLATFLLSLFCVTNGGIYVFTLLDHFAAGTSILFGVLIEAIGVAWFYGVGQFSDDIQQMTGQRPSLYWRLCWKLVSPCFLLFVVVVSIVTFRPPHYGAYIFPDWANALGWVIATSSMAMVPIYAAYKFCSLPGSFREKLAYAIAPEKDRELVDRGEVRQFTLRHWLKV
# * marks the source's active call; other numbers are inactive results; x = not tested or not shown. In the library only some 6.1% were active in any assay of this set; here they are far more common.
SMILES,Yeast life ext,Measles CPE,WT yeast gro inh,BB579 growth dn,RAM inhibit,DAT uptake mod
COc1ccc(/C=N/NC(=O)CSc2nnc(CCCc3ccc(OC)c(C)c3)o2)cc1,-1,2,7,-37,10*,1.6
Cc1ccc(-n2c(-c3ccccc3)cc(/C=N/NC(=O)CC#N)c2-c2ccccc2)cc1,x,x,73*,x,6,x
CCn1cc(C(=O)OCC(=O)c2cc(C)n(-c3cccc(C(F)(F)F)c3)c2C)c(=O)c2ccc(C)nc21,3,7,68*,-34,4,x
COCCCNC(=S)NNC(=O)c1csc2ccccc12,2,5,-3,-6,0,x
CC(/C=N/n1c(COc2ccccc2)n[nH]c1=S)=C\c1ccccc1,-11,7,75*,-2,8.4*,-0.58
NC(=O)c1nsc(C(=O)N(CCc2ccccc2)C(C(=O)NC2CCCC2)c2ccco2)c1N (stereo unspecified),-10,6,12,-54,8.7*,-0.76
COc1ccc(CCNC(=O)c2cnn3c(C(F)F)cc(C)nc23)cc1OC,3,3,-14,51*,-1,1.6
CSC1=NC(C)(C)CC2(C)Nc3ccccc3N12 (stereo unspecified),10,18*,26,-52,1,x
O=C(CCN1C(=O)/C(=C/c2ccccc2)SC1=S)NNC(=O)c1cccnc1,-1,23,-9,-34,9.6*,x
COc1ccc(/C=N/Nc2ccc(C(=O)O)cc2)cc1Br,x,x,-2,x,1,x
Cc1sc2nc(C3CC3)nc(SCC(=O)N3c4ccccc4CC3C)c2c1C (stereo unspecified),5,64*,9,-44,6,-0.021
CCOCCc1nnc(NC(=O)C(CC)c2ccccc2)s1 (stereo unspecified),-14,21,4,-19,2,0.73
CS(=O)(=O)c1ccccc1C(=O)NC1CCCc2ccccc21 (stereo unspecified),x,x,20,x,1,x
OCCN(CCO)c1ncnc2c1sc1nc(N3CCOCC3)c3c(c12)CCCC3,-30,22,15,-47,2,4.1*
COc1ccccc1CNC(=O)CCC(=O)Nc1nnc(C(C)C)s1,-5,18,-40,-11,-1,0.23
COc1ccccc1/C=N/NC(=Nc1ccc(C)cc1)c1nc2ccccc2s1,-7,5,-17,-19,6,-0.042
Cc1nc(N2CCN(Cc3ccc4c(c3)OCO4)CC2)c2oc3ccccc3c2n1,x,x,45,x,x,x
CC(C)(C)NC(=O)COC(=O)c1ccccc1Nc1ccc(SC(F)F)cc1,-1,5,25,-1,2,x
O=C(c1ccc(Br)s1)N1CCN(C/C=C/c2ccccc2)CC1,1,3,23,-56,0,0.57
CCOc1ccc(C2=Nc3ccccc3C(c3ccc(N4CCOCC4)cc3)=NN2)cc1,-24,7,-10,-14,0,x
CN1/C(=C\C(=O)C[n+]2ccc3ccccc3c2)C(C)(C)c2ccccc21,x,x,7,x,1,x
O=C(CCCC(=O)OCC(F)(F)C(F)F)Nc1ccc(NC(=O)CCCC(=O)OCC(F)(F)C(F)F)cc1,-6,42*,-4,-41,2,-0.19
CC(C)[C@H](NC(=O)NCCc1ccc(F)cc1)C(=O)O,-1,78*,0,-13,2,-0.88
CC1CCN(S(=O)(=O)c2ccc(Oc3ccc([N+](=O)[O-])cc3)cc2)CC1,8,7,61*,-49,3,x
CC(OC(=O)Cc1ccc(Cl)cc1)C(=O)NCCC1=CCCCC1 (stereo unspecified),5,20,21,-1,9.0*,x
SMILES,Yeast life ext,Measles CPE,WT yeast gro inh,BB579 growth dn,RAM inhibit,DAT uptake mod
COc1cc(NC(=O)CSc2ncnc3scc(-c4ccccc4)c23)c(C(=O)O)cc1OC,x,x,-1,x,7,x
C/C(CC(=O)Nc1cccc(Cl)c1Cl)=N\NC(=O)c1ccccc1N,x,x,-5,x,2,x
Cc1cccc(NC(NC(=O)c2ccccn2)C(Cl)(Cl)Cl)c1 (stereo unspecified),7,39*,-10,-15,0,x
CN1c2ccccc2C(C)(C)C12CC(c1ccc(S(=O)(=O)N3CCCCC3)cc1)=NO2 (stereo unspecified),6,63*,7,-34,3,x
O=C(CN1CCCCC1)Nc1ccc(F)c(Cl)c1,-2,56*,9,4,2,-2.1
Cc1cc(C)cc(NC(=S)N2CCC(c3nc4ccccc4s3)CC2)c1,-7,7,11,-9,3,-0.3
O=C(Oc1csc(=S)n1C(=O)c1ccccc1)c1ccccc1,1,1,-5,49*,0,-1.7
O=[N+]([O-])c1cc(-c2nnc(C34CC5CC(CC(C5)C3)C4)o2)cc([N+](=O)[O-])c1,3,6,12,-47,4,x
FC(F)(F)c1cc(C(F)(F)F)c2ccc(N/N=C/c3ccccc3)nc2n1,5,5,7,-46,5,-0.66
COc1ccc(C2=CC(=O)N(Nc3ccccc3)C2=O)cc1,x,x,41,x,1,x
CC(=O)N(C)c1ccc(NC(=O)c2ccc([N+](=O)[O-])cc2Cl)cc1,-2,18,-19,-2,1,x
Cc1csc(NC(=O)c2cncc(Br)c2)n1,x,x,19,x,0,x
CC1(C)CC(=O)C(C(C2=C(O)CC(C)(C)CC2=O)c2ccc([N+](=O)[O-])cc2)C(=O)C1 (stereo unspecified),38*,x,1,-31,2,x
CCNc1nc(NCC)nc(N/N=C/c2ccc(Br)cc2)n1,x,x,25,x,0,x
COc1cc(-c2noc(CCCC(=O)NC3CCCCC3)n2)cc(OC)c1OC,-6,10,x,-27,0,2.3
Cc1nc(C(=O)O)nn1-c1cc(Cl)ccc1Cl,x,x,3,x,2,x
CNc1ccccc(-c2ccc3ccccc3n2)c1=O,32*,17,-4,-14,0,x
COCCCNC(=O)c1c(N)n(/N=C/c2cccnc2)c2nc3ccccc3nc12,-19,8,7,-36,11*,0.92
CCCCN(CCCC)CCNC(=O)Cc1nc2c(c(=O)[nH]c(=O)n2C)n1C,-10,4,67*,0,-1,-0.31
O=C(/C=C/c1cccs1)Nc1nccs1,x,x,5,x,-1,x
Cc1cccc(N2CCN(C(=S)c3ccc(-c4ccccc4[N+](=O)[O-])o3)CC2)c1,4,15,3,-65,11*,x
O=C(NC(=S)NNS(=O)(=O)c1ccccc1)c1cccnc1,x,x,-7,x,0,x
